Measurements as given in publication PMC4608253 (Journal of chromatography. B, Analytical technologies in …, 2015).
Read-outs that look alike come from different tables or passages of the source.

How the values were obtained:
[1] = assay type: physicochemical, mice; details: for Accuracy (RE, %) 25°C for 6 h / Accuracy (RE, %) Frozen for 30 days: stability in mice plasma/blood QC sample; for Accuracy (RE, %) Frozen for 30 days: −80°C; for Accuracy (RE, %) 4°C for 24 h: stability, extracted QC sample in auto-sampler
Outline: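 Blank mouse blood spiked with analytes and vitamin C, then extracted with methanol containing daidzein internal standard (0.5 μM) by 1 min vortex. Spun at 20,000 × g for 15 min and dried under air. Three replicates per QC level were held unextracted at 25°C for 6 h, at −80°C for 30 days, or extracted in the 4°C autosampler for 24 h. Analysed by UPLC-MS/MS (C18, formic acid/acetonitrile, positive MRM); accuracy as RE.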

in vivo = assay type: in vivo, A/J mice; details: for Tmax / AUC(0-inf) / AUC(0-t) / Cmax / half-life: male, A/J, mouse, whole blood, po; for detected in the blood: mice, oral XCHT extract 0.5 g/kg; for concentration in the PK study: A/J mice, oral XCHT 500 mg/kg, blood

Accuracy (RE, %) 25°C for 6 h ([1]; spiked concentration 3.9) [%] | Accuracy (RE, %) 25°C for 6 h ([1]; spiked concentration 62.5) [%] | Accuracy (RE, %) Frozen for 30 days ([1]; spiked concentration 3.9) [%] | Accuracy (RE, %) Frozen for 30 days ([1]; spiked concentration 62.5) [%] | Accuracy (RE, %) 4°C for 24 h ([1]; spiked concentration 3.9) [%] | Accuracy (RE, %) 4°C for 24 h ([1]; spiked concentration 62.5) [%] | Compound | Accuracy (RE, %) 25°C for 6 h ([1]; spiked concentration 500) [%] | Accuracy (RE, %) Frozen for 30 days ([1]; spiked concentration 500) [%] | Accuracy (RE, %) 4°C for 24 h ([1]; spiked concentration 500) [%] | AUC(0-inf) (in vivo; 500 mg/kg) [µM·h] | AUC(0-t) (in vivo; 500 mg/kg) [µM·h] | Cmax (in vivo; 500 mg/kg) [nM] | half-life (in vivo; 500 mg/kg) [h] | detected in the blood (in vivo) | Accuracy (RE, %) 25°C for 6 h ([1]; spiked concentration 0.488) [%] | Accuracy (RE, %) Frozen for 30 days ([1]; spiked concentration 0.488) [%] | Accuracy (RE, %) 4°C for 24 h ([1]; spiked concentration 0.488) [%] | also measured
2.8 | −2.3 | 4.4 | −12.1 | 2.6 | −8.4 | CCCCC[C@H](O)CC(=O)CCc1ccc(O)c(OC)c1 [(6)-Gingerol, 6-gingernol] | −1.0 | 1.2 | 2 | – | – | – | – | – | – | – | – | –
8.0 | 11.8 | 13.5 | 13 | −8.9 | 13.6 | COc1ccc(-c2coc3cc(O)ccc3c2=O)cc1 [Formononetin, formononetin] | −10.9 | 4.9 | 5 | – | – | – | – | – | – | – | – | –
2.1 | 1.6 | 6.9 | 14.0 | 5.4 | 12 | CC1(C)[C@@H](O)CC[C@]2(C)[C@H]3C(=O)C=C4[C@@H]5C[C@@](C)(C(=O)O)CC[C@]5(C)CC[C@@]4(C)[C@]3(C)CC[C@@H]12 [GA, glycyrrhetinic acid] | 8.1 | 13.5 | 14.6 | 3.3 ± 1.18 | 3.3 ± 1.18 | 263 ± 87.3 | 4.77 ± 1.93 | – | – | – | – | Cmax (in vivo; 0.5 g/kg): 263 ± 87.3 nM; Tmax (in vivo; 0.5 g/kg): 7.25 ± 5.5 h
– | 5.5 | – | 13.8 | – | 15 | O=C1C[C@@H](c2ccc(O[C@@H]3O[C@H](CO)[C@@H](O)[C@H](O)[C@H]3O)cc2)Oc2cc(O)ccc21 [Liquiritin] | 12.7 | 10.9 | 12.8 | 0.137 ± 0.0417 | 0.137 ± 0.0417 | 48.7 ± 38.2 | 9.33 ± 3.42 | detected | 7.3 | 13.9 | 14.4 | –
– | – | – | – | – | – | CC(C)=CCC[C@](C)(O)[C@H]1CC[C@]2(C)[C@@H]1[C@H](O)C[C@@H]1[C@@]3(C)CC[C@H](O[C@@H]4O[C@H](CO)[C@@H](O)[C@H](O)[C@H]4O[C@@H]4O[C@H](CO)[C@@H](O)[C@H](O)[C@H]4O)C(C)(C)[C@@H]3CC[C@]12C [Rg3, ginsenoside Rg3] | −4.3 | 0.4 | 0.4 | – | – | – | – | – | 9.2 | 8.0 | 1.57 | concentration in the PK study (in vivo; time 5 min): 1.33±0.48; concentration in the PK study (in vivo; time 30 min): 3.74±3.73; concentration in the PK study (in vivo; time 360 min): 1.61±0.53; Accuracy (RE, %) 25°C for 6 h ([1]; spiked concentration 6.25): 9.2%; Accuracy (RE, %) Frozen for 30 days ([1]; spiked concentration 6.25): 8.0%; Accuracy (RE, %) 4°C for 24 h ([1]; spiked concentration 6.25): 8.64%
−4.8 | −12.9 | −2.6 | 4.8 | −1.3 | 5.12 | O=c1c(O)c(-c2ccc(O)c(O)c2)oc2cc(O)cc(O)c12 [quercetin, quecertin] | 10.1 | 14.7 | 14.72 | – | – | – | – | – | – | – | – | –
– | – | – | – | – | – | C[C@@H]1O[C@@H](OC[C@H]2O[C@@H](Oc3c(-c4ccc(O)c(O)c4)oc4cc(O)cc(O)c4c3=O)[C@H](O)[C@@H](O)[C@@H]2O)[C@H](O)[C@H](O)[C@H]1O [rutin] | – | – | – | – | – | – | – | – | – | – | – | Accuracy (RE, %) 25°C for 6 h ([1]; spiked concentration 0.049): 13.2%; Accuracy (RE, %) 25°C for 6 h ([1]; spiked concentration 6.25): 3.1%; Accuracy (RE, %) 25°C for 6 h ([1]; spiked concentration 50): 6.3%; Accuracy (RE, %) Frozen for 30 days ([1]; spiked concentration 0.049): 8.3%; Accuracy (RE, %) Frozen for 30 days ([1]; spiked concentration 6.25): 8.5%; Accuracy (RE, %) Frozen for 30 days ([1]; spiked concentration 50): 7.9%; Accuracy (RE, %) 4°C for 24 h ([1]; spiked concentration 0.049): 9.3%; Accuracy (RE, %) 4°C for 24 h ([1]; spiked concentration 6.25): 12.7%; Accuracy (RE, %) 4°C for 24 h ([1]; spiked concentration 50): 12.1%
7.5 | −8.6 | −5.9 | −0.9 | 4.6 | −1 | COc1cc(CCC(C)=O)ccc1O [zingerone] | −14.6 | 12.7 | 11.4 | – | – | – | – | – | – | – | – | –

Compound | Accuracy (RE, %) 25°C for 6 h ([1]; spiked concentration 3.9) [%] | Accuracy (RE, %) 25°C for 6 h ([1]; spiked concentration 62.5) [%] | Accuracy (RE, %) Frozen for 30 days ([1]; spiked concentration 3.9) [%] | Accuracy (RE, %) Frozen for 30 days ([1]; spiked concentration 62.5) [%] | Accuracy (RE, %) 4°C for 24 h ([1]; spiked concentration 3.9) [%] | Accuracy (RE, %) 4°C for 24 h ([1]; spiked concentration 62.5) [%] | Accuracy (RE, %) 25°C for 6 h ([1]; spiked concentration 500) [%] | Accuracy (RE, %) Frozen for 30 days ([1]; spiked concentration 500) [%] | Accuracy (RE, %) 4°C for 24 h ([1]; spiked concentration 500) [%] | AUC(0-inf) (in vivo; 500 mg/kg) [µM·h] | AUC(0-t) (in vivo; 500 mg/kg) [µM·h] | Cmax (in vivo; 500 mg/kg) [nM] | half-life (in vivo; 500 mg/kg) [h] | detected in the blood (in vivo) | Accuracy (RE, %) 25°C for 6 h ([1]; spiked concentration 0.488) [%] | Accuracy (RE, %) Frozen for 30 days ([1]; spiked concentration 0.488) [%] | Accuracy (RE, %) 4°C for 24 h ([1]; spiked concentration 0.488) [%] | also measured
O=c1cc(-c2ccccc2)oc2cc(O)c(O)c(O)c12 [Baicalein, baicalein] | 10.3 | 9.9 | −11.4 | −14.5 | 12.3 | −14 | 0.7 | 9 | 13.1 | 0.119 ± 0.0338 | 0.0854 ± 0.026 | 32.7 ± 15 | 6.85 ± 4.32 | detected | – | – | – | Tmax (in vivo; 0.5 g/kg): 0.083 h; Tmax (in vivo; 500 mg/kg): 0.083 h
O=C(O)[C@H]1O[C@@H](Oc2cc3oc(-c4ccccc4)cc(=O)c3c(O)c2O)[C@H](O)[C@@H](O)[C@@H]1O [Baicalin, baicalin] | −5.7 | −5.3 | 6.7 | 14.1 | 3.8 | 14.8 | 1.1 | 4.9 | 5.2 | 9.71 ± 0.709 | 8.96 ± 2.08 | 787 ± 123 | 3.11 ± 0.95 | detected | – | – | – | Tmax (in vivo; 0.5 g/kg): 2.13 ± 1.18 h; Tmax (in vivo; 500 mg/kg): 2.57 h
CC(C)=CCC[C@](C)(O[C@@H]1O[C@H](CO)[C@@H](O)[C@H](O)[C@H]1O)[C@H]1CC[C@]2(C)[C@@H]1[C@H](O)C[C@@H]1[C@@]3(C)CC[C@H](O[C@@H]4O[C@H](CO)[C@@H](O)[C@H](O)[C@H]4O[C@@H]4O[C@H](CO)[C@@H](O)[C@H](O)[C@H]4O)C(C)(C)[C@@H]3CC[C@]12C [Rd, Ginsenoside Rd] | – | −3.7 | – | 11.4 | – | 12.8 | −7.1 | 12.2 | 12.3 | – | – | – | – | – | 13.3 | 11.6 | −4 | concentration in the PK study (in vivo; time 360 min): 5.07±6.67; concentration in the PK study (in vivo; time 720 min): 6.23±7.96; concentration in the PK study (in vivo; time 1440 min): 5.20±7.64
CC(C)=CCC[C@](C)(O[C@@H]1O[C@H](CO)[C@@H](O)[C@H](O)[C@H]1O)[C@H]1CC[C@]2(C)[C@@H]1[C@H](O)C[C@@H]1[C@@]3(C)CC[C@H](O)C(C)(C)[C@@H]3[C@@H](O[C@@H]3O[C@H](CO)[C@@H](O)[C@H](O)[C@H]3O[C@@H]3O[C@@H](C)[C@H](O)[C@@H](O)[C@H]3O)C[C@]12C [Re, ginsenoside Re] | 10.1 | 8.8 | 10.4 | 9.7 | −5.4 | 13.76 | −0.3 | 8.9 | 9.7 | 0.045 ± 0.0289 | 0.0423 ± 0.0265 | 50.2 ± 40.1 | 2.72 ± 2.15 | detected | – | – | – | Tmax (in vivo; 500 mg/kg): 0.25 h
CC(C)=CCC[C@](C)(O[C@@H]1O[C@H](CO)[C@@H](O)[C@H](O)[C@H]1O)[C@H]1CC[C@]2(C)[C@@H]1[C@H](O)C[C@@H]1[C@@]3(C)CC[C@H](O)C(C)(C)[C@@H]3[C@@H](O[C@@H]3O[C@H](CO)[C@@H](O)[C@H](O)[C@H]3O)C[C@]12C [Rg1, ginsenoside Rg1] | – | 7.4 | – | 9.2 | – | 10.1 | 8.5 | 12.5 | 12.12 | – | – | – | – | – | 14.8 | 7.2 | 4.7 | concentration in the PK study (in vivo; time 15 min): 0.80±0.50; concentration in the PK study (in vivo; time 480 min): 1.16±0.29
